≈ marks a conversion by molar mass, not a printed value. Calls of active or inactive are those of the source. The calls are words filed in the database; no cut-off is given here. Where a SMILES comes first, the peptide text is derived from it. The star is where a group is joined. Boc = CC(C)(C)OC(=O)*; NHBn = c1ccc(CN*)cc1
What was measured:
Cryptococcus neoformans = assay: Antifungal activity against Cryptococcus neoformans ATCC 90113 assessed as inhibition of fungal growth by CLSI method; type: functional, organism-based
Candida albicans = assay: Antifungal activity against Candida albicans ATCC 10231 assessed as inhibition of fungal growth by CLSI method; type: functional, organism-based
Aspergillus fumigatus = assay: Antifungal activity against Aspergillus fumigatus ATCC 1022 assessed as inhibition of fungal growth by CLSI method; type: functional, organism-based
Klebsiella pneumoniae = assay: Antibacterial activity against Klebsiella pneumoniae ATCC BAA1705 assessed as inhibition of bacterial growth by CLSI method; type: functional, organism-based
Vero = assay: Cytotoxicity against African green monkey Vero cells assessed as reduction in cell viability incubated for 48 hrs by Neutral red assay; type: cell-based; settings: chlorocebus sabaeus
Procedure, shortened: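 VERO monkey kidney cells seeded at 25,000 cells/well and incubated 24 h to confluency. Peptide added, then a further 48 h incubation. Viability read by neutral red uptake.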

Staphylococcus aureus = assay: Antibacterial activity against methicillin-resistant Staphylococcus aureus ATCC 33591 assessed as inhibition of bacterial growth by CLSI method; type: functional, organism-based
Enterococcus = assay: Antibacterial activity against vancomycin resistant Enterococcus ATCC MP-1 assessed as inhibition of bacterial growth by CLSI method; type: functional, organism-based
Escherichia coli = assay: Antibacterial activity against Escherichia coli ATCC 35218 assessed as inhibition of bacterial growth by CLSI method; type: functional, organism-based
Pseudomonas aeruginosa = assay: Antibacterial activity against Pseudomonas aeruginosa ATCC 27853 assessed as inhibition of bacterial growth by CLSI method; type: functional, organism-based

MIC (Cryptococcus neoformans)	SMILES	IC50 (Cryptococcus neoformans)	Activity (Candida albicans)	Activity (Aspergillus fumigatus)	Activity (Klebsiella pneumoniae)	Activity (Vero)	IC50 (Staphylococcus aureus)	MIC (Staphylococcus aureus)	IC50 (Enterococcus)	IC50 (Escherichia coli)	IC50 (Pseudomonas aeruginosa)	MIC (Enterococcus)	MIC (Escherichia coli)	MIC (Pseudomonas aeruginosa)
> 20 µg/mL	CCc1ccc(-c2nc(C[C@H](NC(=O)OC(C)(C)C)C(=O)N[C@@H](Cc3c[nH]c4ccccc34)C(=O)N[C@@H](CCCNC(=N)N)C(=O)OC)c[nH]2)cc1	9.66 µg/mL (≈ 13.5 µM)	inactive	inactive	inactive	> 10 µg/mL								
1.25 µg/mL (≈ 1.35 µM)	C[C@@H]1[C@H](O)[C@@H](C)/C=C/C=C/C=C/C=C/C=C/C=C/C=C/[C@H](O[C@@H]2O[C@H](C)[C@@H](O)[C@H](N)[C@@H]2O)C[C@@H]2O[C@](O)(C[C@@H](O)C[C@@H](O)[C@H](O)CC[C@@H](O)C[C@@H](O)CC(=O)O[C@H]1C)C[C@H](O)[C@H]2C(=O)O [AMPHOTERICIN B]													
> 20 µg/mL	COC(=O)[C@H](CCCNC(=N)N)NC(=O)[C@H](Cc1c[nH]c2ccccc12)NC(=O)[C@@H](N)Cc1c[nH]c(-c2ccc(C)cc2)n1.Cl.Cl	8.98 µg/mL	inactive	inactive	inactive	> 10 µg/mL								
> 20 µg/mL	COC(=O)[C@H](CCCNC(=N)N)NC(=O)[C@H](Cc1c[nH]c2ccccc12)NC(=O)[C@@H](N)Cc1c[nH]c(-c2ccccc2)n1.Cl.Cl	9.23 µg/mL	inactive	inactive	inactive	> 10 µg/mL								
> 20 µg/mL	COC(=O)[C@H](CCCNC(=N)N)NC(=O)[C@H](Cc1c[nH]c2ccccc12)NC(=O)[C@H](Cc1c[nH]c(-c2ccc(C)cc2)n1)NC(=O)OC(C)(C)C	7.66 µg/mL (≈ 10.9 µM)	inactive	inactive	inactive	> 10 µg/mL								
10 µg/mL	Cl.Cl.N=C(N)NCCC[C@H](NC(=O)[C@H](Cc1c[nH]c2ccccc12)NC(=O)[C@@H](N)Cc1c[nH]cn1)C(=O)NCc1ccccc1 (H-His-Trp-Arg-NHBn)	4.92 µg/mL	inactive	inactive	inactive	> 10 µg/mL								
> 20 µg/mL	CC(C)(C)OC(=O)N[C@@H](Cc1c[nH]c(-c2ccccc2)n1)C(=O)N[C@@H](Cc1c[nH]c2ccccc12)C(=O)N[C@@H](CCCNC(=N)N)C(=O)NCc1ccccc1	7.93 µg/mL (≈ 10.4 µM)	inactive	inactive	inactive	> 10 µg/mL								
10 µg/mL	COC(=O)[C@H](CCCNC(=N)N)NC(=O)[C@H](Cc1c[nH]c2ccccc12)NC(=O)[C@@H](N)Cc1c[nH]cn1.Cl.Cl (H-His-Trp-Arg-OMe)	2.41 µg/mL	inactive	inactive	inactive	> 10 µg/mL								
5 µg/mL	Cc1ccc(-c2nc(C[C@H](N)C(=O)N[C@@H](Cc3c[nH]c4ccccc34)C(=O)N[C@@H](CCCNC(=N)N)C(=O)NCc3ccccc3)c[nH]2)cc1.Cl.Cl	3.36 µg/mL	inactive	inactive	inactive	> 10 µg/mL								
	CC(C)(C)OC(=O)N[C@@H](Cc1c[nH]cn1)C(=O)N[C@@H](Cc1c[nH]c2ccccc12)C(=O)N[C@@H](CCCNC(=N)N)C(=O)NCc1ccccc1 (Boc-His-Trp-Arg-NHBn)	> 20 µg/mL	inactive	inactive	inactive	> 10 µg/mL								
> 20 µg/mL	COC(=O)[C@H](CCCNC(=N)N)NC(=O)[C@H](Cc1c[nH]c2ccccc12)NC(=O)[C@H](Cc1c[nH]c(-c2ccccc2)n1)NC(=O)OC(C)(C)C	8.85 µg/mL (≈ 12.9 µM)	inactive	inactive	inactive	> 10 µg/mL								
10 µg/mL	Cl.Cl.N=C(N)NCCC[C@H](NC(=O)[C@H](Cc1c[nH]c2ccccc12)NC(=O)[C@@H](N)Cc1c[nH]c(-c2ccccc2)n1)C(=O)NCc1ccccc1	5.31 µg/mL	inactive	inactive	inactive	> 10 µg/mL								

SMILES	MIC (Cryptococcus neoformans)	IC50 (Cryptococcus neoformans)	Activity (Candida albicans)	Activity (Aspergillus fumigatus)	Activity (Klebsiella pneumoniae)	Activity (Vero)	IC50 (Staphylococcus aureus)	MIC (Staphylococcus aureus)	IC50 (Enterococcus)	IC50 (Escherichia coli)	IC50 (Pseudomonas aeruginosa)	MIC (Enterococcus)	MIC (Escherichia coli)	MIC (Pseudomonas aeruginosa)
Cc1ccc(-c2nc(C[C@H](NC(=O)OC(C)(C)C)C(=O)N[C@@H](Cc3c[nH]c4ccccc34)C(=O)N[C@@H](CCCNC(=N)N)C(=O)NCc3ccccc3)c[nH]2)cc1	5 µg/mL (≈ 6.44 µM)	4.34 µg/mL (≈ 5.59 µM)	inactive	inactive	inactive	> 10 µg/mL	17.5 µg/mL (≈ 22.5 µM)	20 µg/mL (≈ 25.7 µM)	> 20 µg/mL	> 20 µg/mL	> 20 µg/mL			
CC(C)(C)OC(=O)N[C@@H](Cc1c[nH]c(-c2ccc(-c3ccccc3)cc2)n1)C(=O)N[C@@H](Cc1c[nH]c2ccccc12)C(=O)N[C@@H](CCCNC(=N)N)C(=O)NCc1ccccc1	2.5 µg/mL (≈ 2.98 µM)	2.15 µg/mL (≈ 2.56 µM)	inactive	inactive	inactive	> 10 µg/mL	4.56 µg/mL (≈ 5.43 µM)	10 µg/mL (≈ 11.9 µM)	8.82 µg/mL (≈ 10.5 µM)	> 20 µg/mL	19.8 µg/mL (≈ 23.6 µM)	10 µg/mL (≈ 11.9 µM)		
CCCCc1ccc(-c2nc(C[C@H](N)C(=O)N[C@@H](Cc3c[nH]c4ccccc34)C(=O)N[C@@H](CCCNC(=N)N)C(=O)NCc3ccccc3)c[nH]2)cc1.Cl.Cl	5 µg/mL	2.27 µg/mL	inactive	inactive	inactive	> 10 µg/mL	4.46 µg/mL	10 µg/mL	9.99 µg/mL	16.3 µg/mL	17.2 µg/mL	20 µg/mL	> 20 µg/mL	> 20 µg/mL
CCc1ccc(-c2nc(C[C@H](N)C(=O)N[C@@H](Cc3c[nH]c4ccccc34)C(=O)N[C@@H](CCCNC(=N)N)C(=O)OC)c[nH]2)cc1.Cl.Cl	2.5 µg/mL	1.85 µg/mL	inactive	inactive	inactive	> 10 µg/mL	> 20 µg/mL		> 20 µg/mL	17.4 µg/mL	> 20 µg/mL		> 20 µg/mL	
COC(=O)[C@H](CCCNC(=N)N)NC(=O)[C@H](Cc1c[nH]c2ccccc12)NC(=O)[C@H](Cc1c[nH]c(-c2ccc(-c3ccccc3)cc2)n1)NC(=O)OC(C)(C)C	> 20 µg/mL	8.06 µg/mL (≈ 10.6 µM)	inactive	inactive	inactive	> 10 µg/mL	16.3 µg/mL (≈ 21.3 µM)	> 20 µg/mL		> 20 µg/mL	> 20 µg/mL			
CCc1ccc(-c2nc(C[C@H](NC(=O)OC(C)(C)C)C(=O)N[C@@H](Cc3c[nH]c4ccccc34)C(=O)N[C@@H](CCCNC(=N)N)C(=O)NCc3ccccc3)c[nH]2)cc1	2.5 µg/mL (≈ 3.16 µM)	1.5 µg/mL (≈ 1.9 µM)	inactive	inactive	inactive	> 10 µg/mL	8.93 µg/mL (≈ 11.3 µM)	20 µg/mL (≈ 25.3 µM)	14.9 µg/mL (≈ 18.8 µM)	> 20 µg/mL	> 20 µg/mL	> 20 µg/mL		
